# Experimental data taken from ChEMBL document CHEMBL1137356, “Tricyclic imidazoline derivatives as potent and selective adenosine A1 receptor antagonists” (J Med Chem, 2006).
# Key:
# [1] = Aqueous solubility of the compound; type: physicochemical
# [2] = Oral bioavailability in rat at 1 mg/kg, iv and po; type: ADME, organism-based; settings: in vivo
# In short: (§1)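 Rats given 1 mg/kg orally and intravenously to obtain pharmacokinetic parameters.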
# Rattus norvegicus [3] = experiment: Volume of distribution in rat at 1 mg/kg, po; type: ADME, organism-based; set-up: dose 1 mg/kg, route oral; settings: in vivo; in short: as §1
# [4] = Clearance in rat at 1 mg/kg, po; type: ADME, organism-based; set-up: dose 1 mg/kg, route oral; settings: in vivo; in short: as §1
# Rattus norvegicus [5] = experiment: Sodium excretion level in po dosed rat diuresis model; type: ADME, organism-based
# In short: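 Rats held in metabolic cages and dosed by gavage as 0.5% cmc suspension at several doses; urine collected for 4 h and sodium excretion (UNaV) measured.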
# [6] = Half life in rat 1 mg/kg, po; type: ADME, organism-based; set-up: dose 1 mg/kg, route oral; settings: in vivo; in short: as §1
# [7] = (§2) AUC(last) in rat at 1 mg/kg, po; type: ADME, organism-based, Plasma; set-up: time 0 - last, dose 1 mg/kg, route oral; settings: plasma; in short: as §1
# Adenosine receptor A1 [8] = biological target: T1, Adenosine receptor A1 (Rattus norvegicus, UniProt P25099); experiment: Displacement of [3H]DPCPX from adenosine A1 receptor in rat cerebral cortex; type: tissue-based
# T1 sequence (P25099 whole entry): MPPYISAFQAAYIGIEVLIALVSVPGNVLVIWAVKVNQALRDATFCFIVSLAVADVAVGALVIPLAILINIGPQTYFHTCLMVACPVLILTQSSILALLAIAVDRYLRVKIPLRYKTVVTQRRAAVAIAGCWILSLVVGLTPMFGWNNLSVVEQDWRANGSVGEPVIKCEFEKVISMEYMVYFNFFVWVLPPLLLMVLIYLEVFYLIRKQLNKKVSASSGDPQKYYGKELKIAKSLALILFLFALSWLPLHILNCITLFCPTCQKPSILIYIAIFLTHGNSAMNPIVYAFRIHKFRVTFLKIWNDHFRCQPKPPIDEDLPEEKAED
# In short: (§3)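 Rat brain membranes (cerebral cortex for A1, striatum for A2A) homogenized in 10 mM EDTA/10 mM Na-HEPES pH 7.4 with protease inhibitors, washed, stored at -80 °C. 40-70 µg protein incubated in triplicate with radioligand plus seven competitor concentrations in HEPES/EDTA buffer with 2 units/mL adenosine deaminase, 2.5 h, 21 °C. A1: [3H]DPCPX 2 nM, nonspecific with 10 µM NECA; A2A: [3H]ZM241385 0.5-1.2 nM, nonspecific with 10 µM XAC. GF/C filtration; single-site fit, Cheng-Prusoff Ki.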
# [9] = biological target: Adenosine receptor A2a (Rattus norvegicus) (UniProt P30543); experiment: Displacement of [3H]ZM-241385 from adenosine A2A receptor in rat striatal membrane at 10 uM relative to control; type: cell membranes; settings: Striatum
# Adenosine receptor A2a [10] = biological target: Adenosine receptor A2a (Homo sapiens, UniProt P29274); experiment: Displacement of [125I]ZM-241385 from human adenosine A2A receptor
# Adenosine receptor A1 [11] = biological target: T2, Adenosine receptor A1 (Homo sapiens, UniProt P30542); experiment: Displacement of [125I]ABA from human adenosine A1 receptor
# T2 sequence (P30542 whole entry): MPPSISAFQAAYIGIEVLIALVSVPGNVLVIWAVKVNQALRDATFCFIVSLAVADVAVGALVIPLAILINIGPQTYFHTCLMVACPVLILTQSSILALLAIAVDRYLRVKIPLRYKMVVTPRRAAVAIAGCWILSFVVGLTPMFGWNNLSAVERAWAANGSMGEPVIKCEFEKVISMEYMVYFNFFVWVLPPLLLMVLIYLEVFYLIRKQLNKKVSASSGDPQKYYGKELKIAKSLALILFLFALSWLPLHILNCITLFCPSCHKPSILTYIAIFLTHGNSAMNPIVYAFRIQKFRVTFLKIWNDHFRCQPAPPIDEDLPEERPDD
# Adenosine receptor A3 = biological target: T3, Adenosine receptor A3 (Homo sapiens, UniProt P0DMS8); experiment: Displacement of [125I]ABA from human adenosine A3 receptor
# T3 sequence (P0DMS8 whole entry): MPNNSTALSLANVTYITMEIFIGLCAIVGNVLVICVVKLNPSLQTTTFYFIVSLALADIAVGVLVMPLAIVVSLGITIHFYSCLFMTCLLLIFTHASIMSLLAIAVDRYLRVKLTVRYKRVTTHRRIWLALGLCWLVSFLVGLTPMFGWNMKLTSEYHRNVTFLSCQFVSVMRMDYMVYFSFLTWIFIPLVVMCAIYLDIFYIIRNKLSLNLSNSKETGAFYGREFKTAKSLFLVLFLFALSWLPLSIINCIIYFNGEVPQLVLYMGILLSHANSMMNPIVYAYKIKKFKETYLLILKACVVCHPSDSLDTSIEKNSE
# Adenosine receptor A2b = biological target: T4, Adenosine receptor A2b (Homo sapiens, UniProt P29275); experiment: Displacement of [125I]3-(4-aminobenzyl)-8-phenyloxyacetate-1-propyl-xanthine from human adenosine A2B receptor
# T4 sequence (P29275 whole entry): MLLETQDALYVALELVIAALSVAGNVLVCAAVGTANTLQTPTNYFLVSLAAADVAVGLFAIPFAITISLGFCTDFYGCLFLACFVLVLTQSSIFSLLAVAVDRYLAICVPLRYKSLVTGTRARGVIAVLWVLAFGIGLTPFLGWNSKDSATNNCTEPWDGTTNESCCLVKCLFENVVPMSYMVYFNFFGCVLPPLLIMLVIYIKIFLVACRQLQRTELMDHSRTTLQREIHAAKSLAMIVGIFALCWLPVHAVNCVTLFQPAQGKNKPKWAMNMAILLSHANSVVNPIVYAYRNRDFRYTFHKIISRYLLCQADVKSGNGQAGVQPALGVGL
# [12] = biological target: Adenosine receptors; A1 & A2a (Homo sapiens) (UniProt P30542+P29274); experiment: Selectivity for human adenosine A1 receptor over adenosine A2A receptor; type: protein assay
# [13] = biological target: Adenosine receptors; A1 & A2b (Homo sapiens) (UniProt P30542+P29275); experiment: Selectivity for human adenosine A1 receptor over adenosine A2B receptor; type: protein assay
# Rattus norvegicus [14] = experiment: as §2; type: ADME, organism-based, Plasma; set-up: time 0 - last, dose 1 mg/kg, route oral; settings: in vivo; in short: as §1
# Adenosine receptor A1 [15] = biological target: T1, Adenosine receptor A1; experiment: Intrinsic activity at adenosine A1 receptor assessed as blockade of CPA in isolated spontaneously beating rat atria; type: functional; settings: read-out: pA2 (converted)
# Adenosine receptor A2a [16] = biological target: Adenosine receptor A2a (Rattus norvegicus, UniProt P30543); experiment: Displacement of [3H]ZM-241385 from adenosine A2A receptor in rat striatal membrane; type: cell membranes, Striatum; in short: as §3
# Chain of Adenosine receptor A2a (Rattus norvegicus, UniProt P30543) (P30543 whole entry): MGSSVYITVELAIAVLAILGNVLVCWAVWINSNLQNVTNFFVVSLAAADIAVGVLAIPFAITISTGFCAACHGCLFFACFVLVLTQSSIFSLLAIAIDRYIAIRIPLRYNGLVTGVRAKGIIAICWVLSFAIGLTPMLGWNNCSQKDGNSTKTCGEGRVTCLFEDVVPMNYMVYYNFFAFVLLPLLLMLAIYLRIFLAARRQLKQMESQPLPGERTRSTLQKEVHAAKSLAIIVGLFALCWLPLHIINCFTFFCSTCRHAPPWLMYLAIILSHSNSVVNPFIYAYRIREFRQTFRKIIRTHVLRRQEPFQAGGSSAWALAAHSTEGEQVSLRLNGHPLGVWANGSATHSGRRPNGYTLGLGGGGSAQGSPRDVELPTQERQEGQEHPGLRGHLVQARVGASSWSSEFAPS
# Chain of Adenosine receptor A2a (Homo sapiens, UniProt P29274) (P29274 whole entry): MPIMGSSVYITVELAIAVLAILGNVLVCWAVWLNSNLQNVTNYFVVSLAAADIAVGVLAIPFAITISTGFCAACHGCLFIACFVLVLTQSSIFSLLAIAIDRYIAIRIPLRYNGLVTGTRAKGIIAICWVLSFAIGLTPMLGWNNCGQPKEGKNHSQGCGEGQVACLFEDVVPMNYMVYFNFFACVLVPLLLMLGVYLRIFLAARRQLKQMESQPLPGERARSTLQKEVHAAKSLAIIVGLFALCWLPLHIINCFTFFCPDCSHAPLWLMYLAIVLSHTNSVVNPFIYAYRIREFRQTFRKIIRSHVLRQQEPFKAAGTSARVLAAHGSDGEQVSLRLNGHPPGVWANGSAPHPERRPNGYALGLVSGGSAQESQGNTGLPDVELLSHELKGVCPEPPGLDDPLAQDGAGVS
# Chain of Adenosine receptor A2a (Rattus norvegicus) (P30543 whole entry): as the sequence (P30543 whole entry) above
# Chain of Adenosine receptors; A1 & A2a (Homo sapiens) (P29274 whole entry, looked up, one chain of several): as the sequence (P29274 whole entry) above
smiles,measurement,setting,value
CCCN1C(=O)N2C[C@@H](CC)N=C2c2[nH]c(C34CCC(O)(CC3)CC4)nc21.Cl,solubility,[1],100 mg/mL
same,bioavailability,[2],84%
same,Vdss,Rattus norvegicus [3],4.1 L/kg
same,CL/F,[4],18 mL/min/kg
same,ED50,Rattus norvegicus [5],0.01 mg/kg
same,half-life,[6],3.8 h
same,AUC(0-t),[7],800 ng·h/mL
CCCN1C(=O)N2C[C@@H](CC(C)C)N=C2c2[nH]c(C34CCC(O)(CC3)CC4)nc21,Ki,Adenosine receptor A1 [8],170 nM
same,Activity,[9],97%
CCCN1C(=O)N2CCN=C2c2[nH]c(C34CCC(O)(CC3)CC4)nc21,Ki,Adenosine receptor A1 [8],> 100 nM
same,Activity,[9],77%
CCCN1C(=O)N2CC[C@@H](C)N=C2c2[nH]c(C34CCC(O)(CC3)CC4)nc21,Ki,Adenosine receptor A1 [8],> 250 nM
CCCN1C(=O)N2C[C@H](C(C)CC)N=C2c2[nH]c(C34CCC(O)(CC3)CC4)nc21 (stereo partly specified),Ki,Adenosine receptor A1 [8],14 nM
same,Activity,[9],91%
CCCN1C(=O)N2C[C@@H](CC)N=C2c2[nH]c(C34CCC(CCC(=O)O)(CC3)CC4)nc21,Ki,Adenosine receptor A2a [10],> 10000 nM
same,Ki,Adenosine receptor A1 [11],35 nM
same,Ki,Adenosine receptor A3,> 10000 nM
same,Ki,Adenosine receptor A2b,1900 nM
same,Ratio Ki,[12],> 280
same,Activity,[9],83%
same,Ratio Ki,[13],54
CCCN1C(=O)N2C[C@@H](C(C)C)N=C2c2[nH]c(C34CCC(CCC(=O)O)(CC3)CC4)nc21.Cl,bioavailability,[2],77%
same,Vdss,Rattus norvegicus [3],0.9 L/kg
same,ED50,Rattus norvegicus [5],0.01 mg/kg
same,half-life,[6],3.1 h
same,AUC,Rattus norvegicus [14],2600 ng·h/mL
CCCN1C(=O)N2C[C@@H](C(C)C)N=C2c2[nH]c(C34CCC(CCC(=O)O)(CC3)CC4)nc21 [listing 1 of 2 here],Ki,Adenosine receptor A2a [10],18000 nM
same,Ki,Adenosine receptor A1 [11],45 nM
same,Ki,Adenosine receptor A3,> 10000 nM
same,Ki,Adenosine receptor A2b,3100 nM
CCCN1C(=O)N2C[C@@H](CC)N=C2c2[nH]c(C34CCC(O)(CC3)CC4)nc21 [listing 1 of 2 here],Ki,Adenosine receptor A1 [8],6 nM
same,Kb,Adenosine receptor A1 [15],1.32 nM
same,Ki,Adenosine receptor A2a [16],2700 nM
same,Ki,Adenosine receptor A2a [10],4400 nM
same,Ki,Adenosine receptor A1 [11],22 nM
same,Ki,Adenosine receptor A3,> 10000 nM
same,Ki,Adenosine receptor A2b,580 nM
CCCN1C(=O)N2C[C@@H](CC)N=C2c2[nH]c(C34CCC(C(=O)O)(CC3)CC4)nc21,Activity,[9],48%
CCCN1C(=O)N2C[C@@H](C)N=C2c2[nH]c(C34CCC(O)(CC3)CC4)nc21,Ki,Adenosine receptor A1 [11],60 nM
same,Ki,Adenosine receptor A2b,2200 nM
same,Activity,[9],32%
same,Ratio Ki,[13],37
CCCN1C(=O)N2C[C@H](CC)N=C2c2[nH]c(C34CCC(C(=O)O)(CC3)CC4)nc21,Ki,Adenosine receptor A1 [8],> 250 nM
same,Activity,[9],80%
CCC[C@@H]1CN2C(=O)N(CCC)c3[nH]c(C45CCC(O)(CC4)CC5)nc3C2=N1,Activity,[9],90%
CCCN1C(=O)N2C[C@@H](Cc3ccccc3)N=C2c2[nH]c(C34CCC(O)(CC3)CC4)nc21,Activity,[9],84%
CCCn1c(=O)c2[nH]c(C34CCC(O)(CC3)CC4)nc2n(CCC)c1=O,solubility,[1],0.1 mg/mL
same,Ki,Adenosine receptor A1 [8],0.6 nM
same,Ki,Adenosine receptor A2a [10],550 nM
same,Ki,Adenosine receptor A1 [11],2 nM
same,Ki,Adenosine receptor A3,> 1000 nM
same,Ki,Adenosine receptor A2b,430 nM
CCCN1C(=O)N2C[C@@H](C(C)C)N=C2c2[nH]c(C34CCC(O)(CC3)CC4)nc21.Cl,bioavailability,[2],54%
same,Vdss,Rattus norvegicus [3],1.7 L/kg
same,CL/F,[4],21 mL/min/kg
same,ED50,Rattus norvegicus [5],0.01 mg/kg
same,half-life,[6],2.9 h
same,AUC(0-t),[7],810 ng·h/mL
CCCN1C(=O)N2C[C@H](CC)N=C2c2[nH]c(C34CCC(O)(CC3)CC4)nc21,Ki,Adenosine receptor A1 [8],> 100 nM
same,Activity,[9],70%
CCCN1C(=O)N2C[C@@H](c3ccccc3)N=C2c2[nH]c(C34CCC(O)(CC3)CC4)nc21,Activity,[9],79%
CCCn1c(=O)c2nc(C34CCC(CCC(=O)O)(CC3)CC4)[nH]c2n(CCC)c1=O.Cl,bioavailability,[2],99%
same,Vdss,Rattus norvegicus [3],0.3 L/kg
same,CL/F,[4],1.6 mL/min/kg
same,ED50,Rattus norvegicus [5],0.01 mg/kg
same,half-life,[6],3.1 h
same,AUC(0-t),[7],10000 ng·h/mL
CCCn1c(=O)c2nc(C34CCC(O)(CC3)CC4)[nH]c2n(CCC)c1=O,Ratio Ki,[12],275
same,Ratio Ki,[13],215
CCCN1C(=O)N2C[C@@H](C(C)C)N=C2c2[nH]c(C34CCC(O)(CC3)CC4)nc21 [listing 1 of 2 here],Ki,Adenosine receptor A1 [8],4 nM
same,Kb,Adenosine receptor A1 [15],0.126 nM
same,Ki,Adenosine receptor A2a [16],1100 nM
same,Ki,Adenosine receptor A2a [10],1600 nM
same,Ki,Adenosine receptor A1 [11],35 nM
same,Ki,Adenosine receptor A3,> 10000 nM
same,Ki,Adenosine receptor A2b,2000 nM
CCCN1C(=O)N2C[C@@H](CC)N=C2c2[nH]c(C34CCC(O)(CC3)CC4)nc21 [listing 2 of 2 here],Ratio Ki,[12],200
same,Ratio Ki,[13],26
CCCN1C(=O)N2C(=NC[C@@H]2C)c2[nH]c(C34CCC(O)(CC3)CC4)nc21,Ki,Adenosine receptor A1 [8],69 nM
CCCN1C(=O)N2C(=NC[C@H]2C)c2[nH]c(C34CCC(O)(CC3)CC4)nc21,Ki,Adenosine receptor A1 [8],51 nM
CCCN1C(=O)N2C[C@@H](C(C)C)N=C2c2[nH]c(C34CCC(O)(CC3)CC4)nc21 [listing 2 of 2 here],Ratio Ki,[12],46
same,Ratio Ki,[13],57
CCCn1c(=O)c2[nH]c(C34CCC(CCC(=O)O)(CC3)CC4)nc2n(CCC)c1=O [TONAPOFYLLINE],Ki,Adenosine receptor A1 [8],1 nM
same,Kb,Adenosine receptor A1 [15],0.158 nM
same,Ki,Adenosine receptor A2a [10],6400 nM
same,Ki,Adenosine receptor A3,> 10000 nM
same,Ki,Adenosine receptor A2b,90 nM
CCCN1C(=O)N2C[C@@H](C(C)C)N=C2c2[nH]c(C34CCC(CCC(=O)O)(CC3)CC4)nc21 [listing 2 of 2 here],Ratio Ki,[12],400
same,Activity,[9],74%
same,Ratio Ki,[13],69
CCCN1C(=O)N2CC[C@@H](CC)N=C2c2[nH]c(C34CCC(O)(CC3)CC4)nc21,Ki,Adenosine receptor A1 [8],> 250 nM
